Assays:
Acetylcholinesterase = Acetylcholinesterase (Homo sapiens, UniProt P22303); assay: Inhibition of human acetylcholinesterase from erythrocytes (RBC)
Cholinesterase = Cholinesterase (Homo sapiens, UniProt P06276); assay: Inhibition of human Butyrylcholinesterase
Outline: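 Compounds in Tween 80/EtOH 3:1 were diluted in half-log steps to 0.3 nM–[…] final and preincubated with enzyme in pH 8.0 buffer for 30 min at RT. Run on four occasions. IC50 from logit activity versus log concentration.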

[1] = In vivo half life of the compound; format: ADME, organism-based

Chain of Acetylcholinesterase (P22303 whole entry): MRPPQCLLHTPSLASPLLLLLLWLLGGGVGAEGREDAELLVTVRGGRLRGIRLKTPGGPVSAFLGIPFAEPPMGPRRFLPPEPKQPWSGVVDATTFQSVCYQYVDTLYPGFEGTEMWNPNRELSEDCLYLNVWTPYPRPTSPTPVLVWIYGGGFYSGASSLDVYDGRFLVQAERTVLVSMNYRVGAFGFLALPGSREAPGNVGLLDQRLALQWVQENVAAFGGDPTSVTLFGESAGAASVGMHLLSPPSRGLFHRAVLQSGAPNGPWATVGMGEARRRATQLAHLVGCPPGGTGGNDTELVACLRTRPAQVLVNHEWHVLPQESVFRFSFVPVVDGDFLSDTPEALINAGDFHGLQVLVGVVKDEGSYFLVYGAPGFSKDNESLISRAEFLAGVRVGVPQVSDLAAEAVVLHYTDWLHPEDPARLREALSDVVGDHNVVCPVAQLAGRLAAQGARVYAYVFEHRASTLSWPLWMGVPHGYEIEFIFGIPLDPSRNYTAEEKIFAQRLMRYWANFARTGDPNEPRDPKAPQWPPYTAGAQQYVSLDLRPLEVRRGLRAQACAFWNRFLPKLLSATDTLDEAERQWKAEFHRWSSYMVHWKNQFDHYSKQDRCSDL
Chain of Cholinesterase (P06276 whole entry): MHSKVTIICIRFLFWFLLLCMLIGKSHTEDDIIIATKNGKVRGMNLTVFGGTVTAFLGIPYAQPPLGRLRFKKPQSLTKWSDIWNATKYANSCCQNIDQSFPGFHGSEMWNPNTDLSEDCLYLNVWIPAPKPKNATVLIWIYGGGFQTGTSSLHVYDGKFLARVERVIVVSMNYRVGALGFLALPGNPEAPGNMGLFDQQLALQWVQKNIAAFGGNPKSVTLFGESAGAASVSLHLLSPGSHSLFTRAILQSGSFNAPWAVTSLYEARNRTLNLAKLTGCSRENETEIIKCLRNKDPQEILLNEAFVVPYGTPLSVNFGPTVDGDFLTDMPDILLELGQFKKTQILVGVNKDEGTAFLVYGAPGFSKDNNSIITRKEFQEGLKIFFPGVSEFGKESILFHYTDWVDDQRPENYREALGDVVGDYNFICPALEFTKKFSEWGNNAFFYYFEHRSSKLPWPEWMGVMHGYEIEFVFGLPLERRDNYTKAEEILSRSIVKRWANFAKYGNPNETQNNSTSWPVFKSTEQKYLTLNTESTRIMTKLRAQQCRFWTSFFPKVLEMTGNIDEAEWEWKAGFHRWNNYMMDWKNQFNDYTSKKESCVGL

Compound `CN1CC[C@@]2(C)c3cc(OC(=O)Nc4ccccc4)ccc3N(C=O)C12` (stereo not given in full) has an IC50 (Acetylcholinesterase) of 780 nM and an IC50 (Cholinesterase) of 1470 nM.
For `CNC(=O)Oc1ccc2c(c1)[C@@]1(C)CCN(C)C1N2Cc1ccccc1` (stereo not given in full), the IC50 (Acetylcholinesterase) was 2850 nM and the IC50 (Cholinesterase) was 1590 nM.
For `CN1CC[C@@]2(C)c3cc(OC(=O)Nc4ccccc4)ccc3N(Cc3ccccc3)C12` (stereo not given in full), the IC50 (Acetylcholinesterase) was 245 nM and the IC50 (Cholinesterase) was 85.3 nM.
For `CN1CC[C@@]2(C)c3cc(OC(=O)Nc4ccccc4)ccc3NC12` (stereo not given in full), the IC50 (Cholinesterase) was 516 nM.
Compound `CNC(=O)Oc1ccc2c(c1)[C@]1(C)CCN(C)C1N2` (stereo not given in full) has an IC50 (Acetylcholinesterase) of 56.7 nM and an IC50 (Cholinesterase) of 6.8 nM.
`CN1CC[C@@]2(C)c3cc(OC(=O)Nc4ccccc4)ccc3N(C)C12` (stereo not given in full) showed an IC50 (Acetylcholinesterase) of 24 nM, a half-life [1] of 8 h and an IC50 (Cholinesterase) of 1300 nM.
In the case of `CN1CC[C@]2(C)c3cc(OC(=O)Nc4ccccc4)ccc3N(C)C12` (stereo not given in full), the IC50 (Acetylcholinesterase) is reported as 3500 nM and the IC50 (Cholinesterase) is reported as 23500 nM.
`CNC(=O)Oc1ccc2c(c1)[C@]1(C)CCN(C)C1N2Cc1ccccc1` (stereo not given in full) showed an IC50 (Acetylcholinesterase) of 161 nM and an IC50 (Cholinesterase) of 21.8 nM.
For `CN1CC[C@]2(C)c3cc(OC(=O)Nc4ccccc4)ccc3NC12` (stereo not given in full), the IC50 (Acetylcholinesterase) was 5650 nM and the IC50 (Cholinesterase) was 1750 nM.
For `CNC(=O)Oc1ccc2c(c1)[C@@]1(C)CCN(C)C1N2` (stereo not given in full), the IC50 (Acetylcholinesterase) was 2190 nM and the IC50 (Cholinesterase) was 1120 nM.
Work on `CNC(=O)Oc1ccc2c(c1)[C@]1(C)CCN(C)C1N2C=O` (stereo not given in full) yielded an IC50 (Acetylcholinesterase) of 387 nM and an IC50 (Cholinesterase) of 46 nM.
In the case of `CN1CC[C@]2(C)c3cc(OC(=O)Nc4ccccc4)ccc3N(Cc3ccccc3)C12` (stereo not given in full), the IC50 (Acetylcholinesterase) is reported as 11200 nM and the IC50 (Cholinesterase) is reported as 7090 nM.
For `CNC(=O)Oc1ccc2c(c1)[C@]1(C)CCN(C)[C@@H]1N2C` [PHYSOSTIGMINE], the half-life [1] was 1 h.

Source: ChEMBL document CHEMBL1130392, “Total syntheses and anticholinesterase activities of (3aS)-N(8)-norphysostigmine, (3aS)-N(8)-norphenserine, their antipodal isomers, and other N(8)-substituted analogues” (J Med Chem, 1997)
